43 compounds from ChEMBL document CHEMBL1131375, “2-amino-4H-3,1-benzoxazin-4-ones as inhibitors of C1r serine protease” (J Med Chem, 1998) can be followed below.

Each structure is given as a SMILES string.

Assay [1] addresses T1, Complement C1r subcomponent (Homo sapiens, UniProt P00736).
T1 sequence (P00736 whole entry): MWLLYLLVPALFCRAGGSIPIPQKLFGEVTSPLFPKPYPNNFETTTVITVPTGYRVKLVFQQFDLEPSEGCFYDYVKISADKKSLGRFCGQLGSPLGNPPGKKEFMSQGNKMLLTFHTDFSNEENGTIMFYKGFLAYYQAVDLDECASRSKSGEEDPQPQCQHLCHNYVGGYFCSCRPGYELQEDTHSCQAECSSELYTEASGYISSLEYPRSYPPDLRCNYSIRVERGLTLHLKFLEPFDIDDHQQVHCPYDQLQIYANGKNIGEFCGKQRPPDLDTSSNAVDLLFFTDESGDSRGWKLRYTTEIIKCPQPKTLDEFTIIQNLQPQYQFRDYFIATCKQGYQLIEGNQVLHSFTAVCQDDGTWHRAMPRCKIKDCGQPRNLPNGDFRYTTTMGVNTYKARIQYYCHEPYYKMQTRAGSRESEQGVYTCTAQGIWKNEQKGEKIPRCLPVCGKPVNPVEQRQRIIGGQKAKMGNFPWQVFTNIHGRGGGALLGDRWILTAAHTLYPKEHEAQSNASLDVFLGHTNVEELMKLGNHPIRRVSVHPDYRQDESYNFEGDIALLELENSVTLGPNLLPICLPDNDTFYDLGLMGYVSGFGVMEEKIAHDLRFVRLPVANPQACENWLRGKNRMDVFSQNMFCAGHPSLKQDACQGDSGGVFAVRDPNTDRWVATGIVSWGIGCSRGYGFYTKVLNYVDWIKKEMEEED

Assay [2] addresses T2, Serine protease 1 (Bos taurus, UniProt P00760).
T2 sequence (P00760 whole entry): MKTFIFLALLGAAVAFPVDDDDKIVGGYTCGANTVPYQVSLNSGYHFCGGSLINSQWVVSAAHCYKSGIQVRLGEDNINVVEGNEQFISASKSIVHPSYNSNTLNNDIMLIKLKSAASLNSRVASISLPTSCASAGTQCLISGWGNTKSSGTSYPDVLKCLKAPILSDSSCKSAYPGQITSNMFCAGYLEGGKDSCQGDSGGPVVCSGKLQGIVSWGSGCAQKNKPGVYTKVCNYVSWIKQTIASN
The assay can be described thus: Concentration of compound required to inhibit 50% trypsin derived from bovine pancreas. In outline:
(§1)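 Bovine pancreatic trypsin (1.25 μg) with casein 0.5 mg/mL, 20 mM dithiothreitol, 50 mM Tris-HCl pH 7.4, at various inhibitor concentrations; 60 min, 25 °C caseinolysis, colorimetric development, absorbance 595 nm. IC50 from percent inhibition versus log [inhibitor]; mean of two to four determinations, ranges within 20%.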

Assay [3] is described as follows: The compound was examined in a functional assay using erythrocyte hemolysis as a functional end point of complement inhibition. On the set-up: species or system Ovis aries; concentration or dose not given beside the values. A digest of the protocol: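 Compound added to standardized antibody-sensitized sheep erythrocyte suspension (commercial complement kit), incubated 60 min at 25 °C, centrifuged; supernatant absorbance read at 405 nm. Expressed as percent of control at 200 μM.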

Assay [4] has as its target T1, Complement C1r subcomponent. The assay is described as follows: 50% inhibition of human C1r serine protease after 60 mins using Cbz-Gly-Arg-S-Bzl as substrate. In outline:
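Compound (DMSO) preincubated 60 min at room temperature in 150 mM Tris pH 7.5, then substrate (1.5 mM stock Cbz-Gly-Arg-S-Bzl in DMSO/H2O 3:7), DTNB (0.75 mM stock) and purified human C1r (20 μg/mL stock, 10 mM Tris pH 7.4) added. Read kinetically at 405 nm after 30 s; no-enzyme background wells; triplicates per concentration; IC50 reported.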

The target in assay [5] is T2, Serine protease 1. The assay can be described thus: The compound was evaluated to inhibit trypsin and is expressed in IC50 (The concentration required to inhibit 50% of the enzyme). A digest of the protocol: as §1

In assay [1], `O=c1oc(Nc2ccccc2I)nc2cc(C3CCCCC3)ccc12` yielded a half-inhibitory concentration (IC50) greater than 62.5 µM.

`O=c1oc(Nc2ccccc2I)nc2cc(Cl)cc(Cl)c12` yielded an IC50 in assay [1] greater than 62.5 µM.

Turning to `Cc1ccc2c(=O)oc(Nc3ccccc3I)nc2c1`, the IC50 is greater than 100 µM on Serine protease 1 [2] and 1.5 µM in assay [4]. The “Hemolysis (% of control)” value in assay [3] is reported as 114%.

With `CSc1ccccc1Nc1nc2ccccc2c(=O)o1`, in assay [1], the IC50 is greater than 62.5 µM.

`O=c1oc(Nc2ccccc2Br)nc2ccccc12`: the IC50 is greater than 100 µM on Serine protease 1 [2] and 15.2 µM in assay [4].

As for `O=c1oc(NCc2ccccc2I)nc2ccccc12`, in assay [1], the IC50 was greater than 62.6 µM.

Take `CCN(c1nc2ccccc2c(=O)o1)c1ccccc1I`: the IC50 in assay [1] was greater than 62.5 µM.

`COc1ccc2nc(Nc3ccccc3I)oc(=O)c2c1` yielded an IC50 in assay [4] greater than 62.5 µM.

`N=C(N)c1ccc2cc(OC(=O)c3ccc(N=C(N)N)cc3)ccc2c1` [NAFAMOSTAT] yielded an IC50 at Serine protease 1 [5] of 0.017 µM.

As for `O=c1oc(Nc2cc(Cl)ccc2Cl)nc2ccccc12`, the results for the concentration for half-maximal inhibition (IC50) (against Serine protease 1 [2]; in assay [4]; in assay [1]) were greater than 100 µM, 2 µM and 2 µM, respectively. Also, the “Hemolysis (% of control)” value in assay [3] is given as 131%.

`O=c1oc(Nc2ccccc2I)nc2cc([N+](=O)[O-])ccc12`: the concentration for half-maximal inhibition (IC50) was greater than 100 µM at Serine protease 1 [2], 7.8 µM in assay [4] and 0.8 µM in assay [1]. Further, in assay [3], the “Hemolysis (% of control)” value is reported as 126%.

On Serine protease 1 [2], `O=c1oc(-c2ccccc2I)nc2ccccc12` came in with an IC50 of 15.3 µM. In addition, in assay [3], the “Hemolysis (% of control)” value was 61%.

As to `COc1cc2nc(Nc3ccccc3I)oc(=O)c2cc1OC`, the IC50 in assay [4] and in assay [1] was 47 µM each time.

In turn, `O=c1oc(Nc2ccccc2Cl)nc2cc(Cl)c(Cl)cc12` gave an IC50 in assay [4] greater than 62.5 µM.

For `O=c1oc(Nc2c(Cl)cccc2Cl)nc2ccccc12`, the IC50 in assay [4] and in assay [1] was 0.9 µM in each case.

As for `O=c1oc(Nc2ccccc2I)nc2cc3ccccc3cc12`, the IC50 in assay [4] came to 16.6 µM; in assay [1], 0.2 µM.

Regarding `O=c1oc(Nc2ccccc2Cl)nc2ccccc12`, in assay [4], inhibition was half-maximal at 8 µM (IC50).

In the case of `CNc1nc2ccccc2c(=O)o1`, the IC50 in assay [1] was greater than 62.5 µM.

`O=c1oc(Nc2ccccc2I)nc2ccccc12` displayed an IC50 in assay [4] of 14.7 µM.

`O=c1oc(Nc2ccccc2I)nc2cc(F)ccc12`: the results for the IC50 (at Serine protease 1 [2]; in assay [4]; in assay [1]) were greater than 100 µM, 2.8 µM and 1.7 µM, respectively.

In assay [4], `O=c1oc(Nc2c(Cl)cccc2Cl)nc2cc(Cl)ccc12` registered an IC50 of 0.9 µM.

For the compound `O=c1oc(Nc2ccccc2Cl)nc2cc(Cl)ccc12`, the results for the IC50 (at Serine protease 1 [2]; in assay [4]; in assay [1]) were greater than 100 µM, 0.8 µM and 0.8 µM, respectively. The “Hemolysis (% of control)” value in assay [3] stood at 138%.

Turning to `O=c1oc(Nc2ccccc2I)nc2cc(C(F)(F)F)ccc12`, the IC50 is greater than 100 µM against Serine protease 1 [2] and 4 µM in assay [4]. Further, the “Hemolysis (% of control)” value in assay [3] is 146%.

Take `CN(C)c1ccc2c(=O)oc(Nc3ccccc3I)nc2c1`: the IC50 in assay [1] is greater than 62.5 µM.

In assay [4], `O=c1oc(Nc2ccccc2I)nc2cc(F)c(F)cc12` returned a concentration for half-maximal inhibition (IC50) greater than 62.5 µM.

Take `Cc1ccccc1Nc1nc2ccccc2c(=O)o1`: in assay [4], the IC50 came out at 38 µM.

With `O=c1oc(Nc2ccccc2I)nc2cc(Cl)c(Cl)cc12`, the IC50 in assay [4] was greater than 62.5 µM.

`Cc1ccc2nc(Nc3ccccc3I)oc(=O)c2c1`: in assay [1], the IC50 was greater than 62.5 µM.

As to `CN(c1nc2ccccc2c(=O)o1)c1ccccc1I`, the IC50 at Serine protease 1 [2] stood at 4.5 µM; in assay [4], 16.6 µM. Further, the “Hemolysis (% of control)” value in assay [3] was 72%.

With `Nc1nc2ccccc2c(=O)o1`, in assay [1], the IC50 is greater than 62.5 µM.

In turn, `O=c1oc(Nc2ccccc2I)nc2cccc(Cl)c12` showed an IC50 in assay [4] greater than 62.5 µM.

With `O=c1oc(Nc2ccccc2Cl)nc2cc([N+](=O)[O-])ccc12`, the IC50 in assay [4] was greater than 62.5 µM.

As for `O=c1oc(Nc2ccccc2OC(F)(F)F)nc2ccccc12`, in assay [4], the IC50 was greater than 62.5 µM.

As to `O=c1oc(Nc2c(Cl)cccc2Cl)nc2cc(C(F)(F)F)ccc12`, the IC50 at Serine protease 1 [2] came to 87.1 µM; in assay [4], 4.2 µM; in assay [1] it was 1.5 µM. Further, in assay [3], the “Hemolysis (% of control)” value was determined as 120%.

In assay [4], `Cc1ccc2c(=O)oc(Nc3ccccc3Cl)nc2c1` had an IC50 of 0.9 µM.

`O=c1oc(Nc2ccccc2I)nc2ccc(Cl)cc12` registered an IC50 in assay [4] greater than 62.5 µM.

As to `Cc1cccc2nc(NC(C)C)oc(=O)c12`, the IC50 in assay [1] is greater than 62.5 µM.

The compound `COc1ccc2c(=O)oc(Nc3ccccc3I)nc2c1` displayed an IC50 in assay [1] greater than 62.5 µM.

As for `CC(C)c1ccc2c(=O)oc(Nc3ccccc3I)nc2c1`, in assay [1], the IC50 is greater than 62.5 µM.

The compound `Cc1cccc2nc(Nc3ccccc3I)oc(=O)c12` came in with an IC50 in assay [1] greater than 62.5 µM.

Compound `O=c1oc(Nc2ccccc2I)nc2cc(Cl)ccc12` came in with an IC50 in assay [4] of 0.9 µM.

`Cc1cccc(C)c1Nc1nc2ccccc2c(=O)o1`: the IC50 in assay [1] was greater than 62.5 µM.

The compound `O=c1oc(NCCc2ccccc2I)nc2ccccc12` returned an IC50 in assay [1] greater than 62.5 µM.
